The results in this text go back to ChEMBL document CHEMBL1124265, “Effects of D-amino acid substitution on antagonist activities of angiotensin II analogues” (J Med Chem, 1988).

SMILES strings stand for the structures. Some results are limits rather than exact numbers.

The subject of experiment [1] is Rattus norvegicus. Description: AII-like activity, expressed as percent relative to AII (angiotensin II) was measured in the in vivo rat blood pressure assay. The experiment is classed as functional. In short, it runs like this:
(§1)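 Rat blood pressure assay in vivo. Residual agonist activity is expressed as percent activity relative to AII.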

Experiment [2] relates to Rattus norvegicus. Description: Dose required for the two fold increase in the dose of AII to produce the same elevation in blood pressure as in the control period.(in vivo). The experiment is classed as functional. In short, it runs like this: (§2)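 Rat blood pressure assay in vivo, using 250-g rats. ID50 is the antagonist dose, in ng/rat per min, that requires a twofold increase in the AII dose to give the same blood pressure rise as in the control period.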

The target in experiment [3] is Angiotensin II receptor (Homo sapiens) (UniProt P30556+P50052). Description: In vitro angiotensin II-like activity, expressed as percent relative to angiotensin II, measured in the rabbit aorta strip assay. The experiment is classed as functional, tissue-based. The conditions noted are these: Oryctolagus cuniculus.
The species entered for experiment [4] is Oryctolagus cuniculus. Description: In vitro AII-like activity, expressed as percent activity relative to AII (angiotensin II), measured in rabbit aorta. The experiment is classed as functional.
The species entered for experiment [5] is Rattus norvegicus. Description: Dose required for the two fold increase in the dose of AII to produce the same elevation in blood pressure as in the control period. The experiment is classed as functional. Summed up: as §2
Experiment [6] relates to Rattus norvegicus. Description: In vivo AII-like activity, expressed as percent activity relative to AII (angiotensin II), measured in rat blood pressure assay; g = partial agonist at 10 ng/mL. Particulars: filed as partial agonist. The experiment is classed as functional, organism-based. In short, it runs like this:
as §1

For experiment [7], the species on record is Oryctolagus cuniculus. The experiment in a line: AII-like activity, expressed as percent relative to AII (angiotensin II) was measured in the in vitro rabbit aorta strip assay; g = partial agonist at 10 ng/mL. Particulars: filed as partial agonist. The experiment is classed as functional.
The test system of experiment [8] is Rattus norvegicus. Description: In vivo AII-like activity, expressed as percent activity relative to AII (angiotensin II), measured in rat blood pressure assay. The experiment is classed as functional. Summed up: as §1
The species entered for experiment [9] is Oryctolagus cuniculus. Description: pA2 value was determined in the range of competitive inhibition in the in vitro rabbit aorta strip assay; g = partial agonist at 10 ng/mL. The experiment is classed as functional. Particulars: filed as partial agonist.
The species entered for experiment [10] is Oryctolagus cuniculus. Description: AII-like activity, expressed as percent activity relative to AII (angiotensin II), measured in rabbit aorta strip assay.

As to `CC[C@H](C)[C@H](NC(=O)[C@@H]1CCCN1C(=O)[C@@H](Cc1c[nH]cn1)NC(=O)[C@@H](NC(=O)[C@H](Cc1ccc(O)cc1)NC(=O)[C@@H](NC(=O)[C@H](CCCN=C(N)N)NC(=O)CNC)C(C)C)[C@@H](C)CC)C(=O)O`, the values for the Biological activity (in the experiment on Rattus norvegicus [1]; in experiment [3]) were 0% and -0%, respectively. Moreover, the ID50 with Rattus norvegicus [2] is more than 1000 ng min-1 rat-1.
`CC[C@H](C)[C@H](NC(=O)[C@H](Cc1ccc(O)cc1)NC(=O)[C@@H](NC(=O)[C@H](CCCN=C(N)N)NC(=O)CNC)C(C)C)C(=O)N[C@@H](Cc1c[nH]cn1)C(=O)N1CCC[C@H]1C(=O)N[C@H](Cc1ccccc1)C(=O)O` returned a Biological activity in the experiment listed under Oryctolagus cuniculus [4] of 0%. This compound also came in with an ID50 in the experiment filed under Rattus norvegicus [5] of 12.5 ng min-1 rat-1.
In the experiment with Rattus norvegicus [2], `CC[C@H](C)[C@H](NC(=O)[C@@H]1CCCN1C(=O)[C@H](Cc1c[nH]cn1)NC(=O)[C@@H](NC(=O)[C@H](Cc1ccc(O)cc1)NC(=O)[C@@H](NC(=O)[C@@H](CCCN=C(N)N)NC(=O)CNC)C(C)C)[C@@H](C)CC)C(=O)O` had an ID50 of 150 ng min-1 rat-1. The Biological activity in experiment [3] is -0%.
For the compound `CC[C@H](C)[C@H](NC(=O)[C@H](Cc1ccc(O)cc1)NC(=O)[C@@H](NC(=O)[C@H](CCCN=C(N)N)NC(=O)CNC)C(C)C)C(=O)N[C@@H](Cc1c[nH]cn1)C(=O)N1CCC[C@H]1C(=O)N[C@H](C(=O)O)c1ccccc1`, the Biological activity result with Rattus norvegicus [6] and in the experiment listed under Oryctolagus cuniculus [7] was “Partial agonist” each time.
For the compound `CC[C@H](C)[C@H](NC(=O)[C@H](Cc1ccc(O)cc1)NC(=O)[C@@H](NC(=O)[C@@H](CCCNC(=N)N)NC(=O)CNC)C(C)C)C(=O)N[C@@H](Cc1c[nH]cn1)C(=O)N1CCC[C@@H]1C(=O)NC(Cc1c[nH]c2ccccc12)C(=O)O` (stereo in doubt), in the experiment filed under Rattus norvegicus [5], the ID50 was found to be 10 ng min-1 rat-1.
Still for that read-out and setting: in the case of `CC[C@H](C)[C@H](NC(=O)[C@H](Cc1ccc(O)cc1)NC(=O)[C@@H](NC(=O)[C@H](CCCNC(=N)N)NC(=O)CNC)C(C)C)C(=O)N[C@@H](Cc1c[nH]cn1)C(=O)N1CCC[C@H]1C(=O)N[C@H](Cc1ccccc1)C(N)=O` it was 12.5 ng min-1 rat-1.
In the experiment filed under Rattus norvegicus [5], `CC[C@H](C)[C@H](NC(=O)[C@H](Cc1ccccc1)NC(=O)[C@@H](NC(=O)[C@H](CCCN=C(N)N)NC(=O)CNC)C(C)C)C(=O)N[C@@H](Cc1c[nH]cn1)C(=O)N1CCC[C@H]1C(=O)N[C@@H](Cc1ccc(O)cc1)C(=O)O` gave an ID50 of 50 ng min-1 rat-1. Besides, the Biological activity in [3] was -0%.
In the case of `CC[C@H](C)[C@H](NC(=O)[C@H](Cc1ccc(O)cc1)NC(=O)[C@@H](NC(=O)[C@H](CCCNC(=N)N)NC(=O)CNC)C(C)C)C(=O)N[C@@H](Cc1c[nH]cn1)C(=O)N1CCC[C@H]1C(=O)N[C@@H](C(=O)O)C(C)C`, the Biological activity with Rattus norvegicus [1] came to 10. In the experiment listed under Rattus norvegicus [5], this compound came in with an ID50 of 50 ng min-1 rat-1.
In turn, `CC[C@H](C)[C@H](NC(=O)[C@@H]1CCCN1C(=O)[C@H](Cc1c[nH]cn1)NC(=O)[C@@H](NC(=O)[C@H](Cc1ccc(O)cc1)NC(=O)[C@@H](NC(=O)[C@H](CCCN=C(N)N)NC(=O)CNC)C(C)C)[C@@H](C)CC)C(=O)O` registered an ID50 in the experiment with Rattus norvegicus [2] of 10 ng min-1 rat-1. In experiment [3], this compound registered a Biological activity of -0%.
The compound `CC[C@H](C)[C@H](NC(=O)[C@H](Cc1ccc(O)cc1)NC(=O)[C@@H](NC(=O)[C@H](CCCN=C(N)N)NC(=O)CNC)C(C)C)C(=O)N[C@@H](Cc1c[nH]cn1)C(=O)N1CCC[C@H]1C(=O)N[C@@H](C(=O)O)c1ccccc1` had an ID50 in the experiment listed under Rattus norvegicus [5] of 3.5 ng min-1 rat-1. Besides, in experiment [3], the Biological activity was -0%.
`CC[C@H](C)[C@H](NC(=O)[C@@H]1CCCN1C(=O)[C@H](Cc1c[nH]cn1)NC(=O)[C@H](NC(=O)[C@H](Cc1ccc(O)cc1)NC(=O)[C@H](NC(=O)[C@H](CCCN=C(N)N)NC(=O)CNC)C(C)C)C(C)C)C(=O)O` came in with an ID50 in the experiment on Rattus norvegicus [2] of more than 1000 ng min-1 rat-1. Further, the Biological activity in experiment [3] is -0%; with Rattus norvegicus [8] it was 0%.
Regarding `CC[C@H](C)[C@H](NC(=O)C(C)NC(=O)[C@H](Cc1c[nH]cn1)NC(=O)[C@H](NC(=O)[C@@H](Cc1ccc(O)cc1)NC(=O)[C@@H](NC(=O)[C@H](CCCNC(=N)N)NC(=O)[C@@H](N)CC(=O)O)C(C)C)C(C)C)C(=O)O` (stereo in doubt), the ID50 in the experiment listed under Rattus norvegicus [5] is reported as 0 ng min-1 rat-1.
Turning to `CC[C@H](C)[C@H](NC(=O)[C@H](Cc1ccccc1)NC(=O)[C@@H](NC(=O)[C@H](CCCN=C(N)N)NC(=O)CNC)C(C)C)C(=O)N[C@@H](Cc1c[nH]cn1)C(=O)N1CCC[C@H]1C(=O)N[C@H](Cc1ccc(O)cc1)C(=O)O`, in the experiment filed under Rattus norvegicus [5], the ID50 was determined as 25 ng min-1 rat-1. The compound further registered a Biological activity in experiment [3] of -0%.
Consider `CC[C@H](C)[C@H](NC(=O)[C@H](Cc1ccc(O)cc1)NC(=O)[C@@H](NC(=O)[C@H](CCCN=C(N)N)NC(=O)CNC)C(C)C)C(=O)N[C@H](Cc1c[nH]cn1)C(=O)N1CCC[C@H]1C(=O)N[C@H](Cc1ccccc1)C(=O)O`, for which the ID50 in the experiment listed under Rattus norvegicus [5] was 0 ng min-1 rat-1. For the same compound, the Biological activity is -0% in experiment [3] and 0% in the experiment with Rattus norvegicus [8].
Regarding `CC[C@H](C)[C@H](NC(=O)[C@H](Cc1ccc(O)cc1)NC(=O)[C@@H](NC(=O)[C@H](CCCNC(=N)N)NC(=O)CNC)C(C)C)C(=O)N[C@@H](Cc1c[nH]cn1)C(=O)N1CCC[C@H]1C(=O)N[C@](C)(Cc1ccccc1)C(=O)O`, in the experiment filed under Rattus norvegicus [5], the ID50 turned out to be 10 ng min-1 rat-1.
`CC[C@H](C)[C@H](NC(=O)[C@H](Cc1ccc(O)cc1)NC(=O)[C@@H](NC(=O)[C@H](CCCN=C(N)N)NC(=O)CNC)C(C)C)C(=O)N[C@@H](Cc1c[nH]cn1)C(=O)N1CCC[C@H]1C(=O)N[C@@H](CCc1ccccc1)C(=O)O`: in the experiment filed under Oryctolagus cuniculus [9], the pA2 result is “Partial agonist”. For the same compound, the Biological activity result in the experiment listed under Oryctolagus cuniculus [7] was “Partial agonist”.
In the case of `CC[C@H](C)[C@H](NC(=O)[C@H]1CCCN1C(=O)[C@H](Cc1c[nH]cn1)NC(=O)[C@@H](NC(=O)[C@H](Cc1ccc(O)cc1)NC(=O)[C@@H](NC(=O)[C@H](CCCNC(=N)N)NC(=O)[C@@H](N)CC(=O)O)C(C)C)[C@@H](C)CC)C(=O)O`, the Biological activity in the experiment filed under Oryctolagus cuniculus [10] is recorded as 0.1%.
Take `CC[C@H](C)[C@H](NC(=O)[C@H](Cc1ccc(O)cc1)NC(=O)[C@@H](NC(=O)[C@H](CCCN=C(N)N)NC(=O)CNC)C(C)C)C(=O)N[C@@H](Cc1c[nH]cn1)C(=O)N1CCC[C@H]1C(=O)N[C@H](Cc1ccc(O)cc1)C(=O)O`: the ID50 in the experiment listed under Rattus norvegicus [5] is given as 20 ng min-1 rat-1. The compound also displayed a Biological activity in [3] of -0%.
For `CC[C@H](C)[C@H](NC(=O)[C@H](Cc1ccc(O)cc1)NC(=O)[C@@H](NC(=O)[C@H](CCCN=C(N)N)NC(=O)CNC)C(C)C)C(=O)N[C@@H](Cc1c[nH]cn1)C(=O)N1CCC[C@H]1C(=O)N[C@@H](C)C(=O)O` the same measures were 15 ng min-1 rat-1 and -0%.
